Active and inactive are the calls of the source. The rule behind the calls is not given here.

Data on one compound can be found in ChEMBL document CHEMBL3259708, “Thienoquinolines as novel disruptors of the PKCε/RACK2 protein-protein interaction” (J Med Chem, 2014).

Data set [1] concerns the target Ribosomal protein S6 kinase alpha-3 (Homo sapiens) (UniProt P51812). Nature of the data set: Inhibition of RSK2 (unknown origin) at 25 uM; values are per cent of control.
The subject of data set [2] is HeLa. Nature of the data set: Antiproliferative activity against human HeLa cells expressing luciferase gene up to 50 uM. It is filed as cell-based. In short, it runs like this:
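HeLa-HLR and PC-3 cells seeded ~10 000/well; agent added after 4 h at various concentrations for 72 h; growth read by SRB assay; mean ±SD of three independent experiments, triplicate samples each.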

Data set [3] deals with Protein kinase C beta type (Homo sapiens) (UniProt P05771). The data set is described as follows: Inhibition of PKCbeta1 (unknown origin) at 50 uM.
For data set [4], the target named is T1, Protein kinase C epsilon type (Homo sapiens, UniProt Q02156).
T1 sequence (Q02156 whole entry): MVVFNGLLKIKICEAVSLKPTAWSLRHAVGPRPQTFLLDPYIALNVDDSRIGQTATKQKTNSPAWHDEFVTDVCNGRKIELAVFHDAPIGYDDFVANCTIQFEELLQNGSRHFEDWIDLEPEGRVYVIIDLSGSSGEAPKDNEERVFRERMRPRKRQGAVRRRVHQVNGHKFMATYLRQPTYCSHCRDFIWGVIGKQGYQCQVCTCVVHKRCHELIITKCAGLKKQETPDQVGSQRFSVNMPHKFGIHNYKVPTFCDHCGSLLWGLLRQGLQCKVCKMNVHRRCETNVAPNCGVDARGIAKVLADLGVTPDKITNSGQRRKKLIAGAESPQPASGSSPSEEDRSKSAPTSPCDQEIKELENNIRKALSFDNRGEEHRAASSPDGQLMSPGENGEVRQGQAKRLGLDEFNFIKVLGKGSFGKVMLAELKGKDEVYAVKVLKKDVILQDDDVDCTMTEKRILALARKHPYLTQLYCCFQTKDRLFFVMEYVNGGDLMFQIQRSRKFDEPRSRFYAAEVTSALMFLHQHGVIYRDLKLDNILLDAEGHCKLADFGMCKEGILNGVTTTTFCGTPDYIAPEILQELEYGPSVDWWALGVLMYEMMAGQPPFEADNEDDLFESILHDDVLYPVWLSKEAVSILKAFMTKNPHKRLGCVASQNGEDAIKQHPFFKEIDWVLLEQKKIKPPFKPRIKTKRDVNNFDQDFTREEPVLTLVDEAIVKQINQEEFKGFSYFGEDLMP
Nature of the data set: (§1) Inhibition of recombinant PKCepsilon (unknown origin)-MBP-tagged RACK2 interaction after 1 hr by ELISA-based assay relative to untreated control. In short, it runs like this:
(§2)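 ELISA: plates coated with 100 ng recombinant PKCε in 20 mM Tris-HCl/100 mM NaCl pH 7.5 overnight at 4 °C, blocked with 3% BSA; PKCε activated 10 min at 30 °C with 60 μg/mL phosphatidylserine and 100 nM TPA; RACK2-MBP preincubated with agent 30 min, then 500 ng added for 1 h binding; anti-RACK2/HRP detection, ABTS at 420 nm; four experiments, quadruplicates, normalized to control; IC50 via CalcuSyn.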
Background: ELISA stands for enzyme-linked immunosorbent assay.

Data set [5] addresses T2, Protein kinase C epsilon type (Homo sapiens) (UniProt Q02156).
T2 sequence (whole entry): T1 sequence (Q02156 whole entry)
Described as §1. Summed up: as §2

Data set [6] addresses Protein kinase C alpha type (Homo sapiens) (UniProt P17252). The data set is described as follows: Inhibition of PKCalpha (unknown origin) at 50 uM.
The target of data set [7] is T2, Protein kinase C epsilon type (Homo sapiens). The data set is described as follows: Inhibition of PKCepsilon translocation to cell membrane in human PC3 cells at 25 to 50 uM by densitometric analysis. The class given is cell-based. The settings on record: PC-3. Summed up:
(§3)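 PC-3 cells starved 16 h, agent 30 min, then 50 nM TPA 5 min; lysed and split into cytosolic and membrane fractions; Western blot for PKCε, PKCε pSer729 or PKCδ, with IGFI-βR (membrane) and GAPDH (cytosol) loading controls; densitometry of four independent experiments, normalized to control, t test.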

The subject of data set [8] is HeLa. Nature of the data set: Antiinvasive activity against human HeLa cells expressing doxycycline-inducible PKCepsilon at 25 uM after 24 hrs. It is filed as functional, cell-based. In short, it runs like this:
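Invasion of HeLa cells carrying doxycycline-inducible constitutively active PKCε, PKCε expression induced with doxycycline, through reconstituted basement membrane matrix using a commercial invasion kit per manufacturer; mean of three experiments, normalized to control (100%), t test.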

The target in data set [9] is T2, Protein kinase C epsilon type (Homo sapiens). The data set is described as follows: Inhibition of phosphorylated form of PKCepsilon translocation to cell membrane in human PC3 cells at 25 to 50 uM by densitometric analysis. The class given is cell-based. To be noted: PC-3. In short, it runs like this: as §3
Data set [10] is filed under the species Gallus gallus. The data set is described as follows: Antiangiogenic activity in chicken egg assessed as inhibition of VEGF-induced angiogenesis at 10 ng after 5 days by microscopic analysis. The class given is functional. In short, it runs like this: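 Hen eggs incubated 3 days at 37 °C, opened, incubated 7 more days; VEGF and test agent added on day 10; after 5 further days, vessel formation inspected by microscope.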

For data set [11], the target named is Mitogen-activated protein kinase 3 (Homo sapiens) (UniProt P27361). The data set is described as follows: Inhibition of ERK1 (unknown origin) at 25 uM; values are per cent of control.
Data set [12] addresses Serine/threonine-protein kinase pim-3 (Homo sapiens) (UniProt Q86V86). The data set is described as follows: Inhibition of PIM3 (unknown origin) at 25 uM; values are per cent of control.
The target in data set [13] is T2, Protein kinase C epsilon type (Homo sapiens). The data set is described as follows: Inhibition of recombinant PKCepsilon (unknown origin)-MBP-tagged RACK2 interaction at 25 uM after 1 hr by ELISA-based assay relative to untreated control; values are per cent of control.
Data set [14] has the same target. The data set is described as follows: Inhibition of recombinant PKCepsilon (unknown origin)-MBP-tagged RACK2 interaction at 10 uM after 1 hr by ELISA-based assay relative to untreated control. The settings on record: values are per cent of control. In short, it runs like this: as §2
For data set [15] the target is unchanged. The data set is described as follows: Inhibition of TPA-induced PKCepsilon Ser729 phosphorylation in human PC3 cell membrane at 25 to 50 uM by densitometric analysis. It is filed as cell-based. The settings on record: PC-3. In short, it runs like this: as §3
Data set [16] has as its target T1, Protein kinase C epsilon type. The data set is described as follows: (§4) Inhibition of PKCepsilon-induced phosphorylation of Elk1 in human HeLa cells after 4 hrs by luciferase reporter gene assay. It is filed as cell-based. Summed up:
(§5)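 PathDetect HeLa-HLR Elk-1 trans-reporting cells (200 000/well, grown 24 h) starved 16 h in 0.5% FBS medium; agent 30 min, 50 nM TPA 5 min, washed, then 4 h in starvation medium with agent; luciferase read on 20 μg lysate protein; mean ±SD of three experiments normalized to control; IC50 by CalcuSyn.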
On the technique in general: Reporter assays use an easily measured gene product as a stand-in for the process of interest.

In data set [17] the target is T2, Protein kinase C epsilon type (Homo sapiens). The description is as §4. It is filed as cell-based. Summed up:
as §5

Data set [18] addresses Protein kinase C delta type (Homo sapiens) (UniProt Q05655). The data set is described as follows: Inhibition of PKCdelta translocation to cell membrane in human PC3 cells at 25 to 50 uM by densitometric analysis. It is filed as cell-based. The settings on record: PC-3. In short, it runs like this: as §3
The target of data set [19] is T2, Protein kinase C epsilon type (Homo sapiens). Nature of the data set: Inhibition of TPA-induced PKCepsilon translocation to cell membrane in human PC3 cells at 50 uM by immunofluorescence analysis. It is filed as cell-based. To be noted: PC-3. Summed up:
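PC-3 cells on poly-L-lysine coverslips treated with agent 30 min then 100 nM TPA 5 min; fixed in 4% paraformaldehyde/4% sucrose, permeabilized, stained for PKCε with fluorescent secondary, imaged by microscopy; three independent experiments.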

Chain of Protein kinase C beta type (Homo sapiens) (P05771 2-671 limits assumed): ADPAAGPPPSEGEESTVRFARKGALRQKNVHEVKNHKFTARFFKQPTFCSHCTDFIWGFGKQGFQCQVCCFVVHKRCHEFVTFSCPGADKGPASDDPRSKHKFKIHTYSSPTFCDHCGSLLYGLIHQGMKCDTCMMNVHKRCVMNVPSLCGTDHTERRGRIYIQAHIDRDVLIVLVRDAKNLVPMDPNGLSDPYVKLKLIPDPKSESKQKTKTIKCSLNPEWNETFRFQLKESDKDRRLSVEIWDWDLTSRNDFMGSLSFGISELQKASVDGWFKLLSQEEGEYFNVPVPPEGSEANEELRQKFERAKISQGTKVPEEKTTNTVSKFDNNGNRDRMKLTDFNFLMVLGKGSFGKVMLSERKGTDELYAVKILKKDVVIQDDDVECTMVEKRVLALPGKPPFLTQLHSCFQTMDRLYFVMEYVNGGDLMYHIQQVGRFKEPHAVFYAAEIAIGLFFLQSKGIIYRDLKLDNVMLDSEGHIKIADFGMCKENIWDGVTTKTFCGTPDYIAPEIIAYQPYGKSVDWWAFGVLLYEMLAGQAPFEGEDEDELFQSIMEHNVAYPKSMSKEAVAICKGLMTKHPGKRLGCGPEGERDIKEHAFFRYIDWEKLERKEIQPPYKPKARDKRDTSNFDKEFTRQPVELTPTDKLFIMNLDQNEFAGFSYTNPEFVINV
Chain of Protein kinase C delta type (Homo sapiens) (Q05655 whole entry, looked up): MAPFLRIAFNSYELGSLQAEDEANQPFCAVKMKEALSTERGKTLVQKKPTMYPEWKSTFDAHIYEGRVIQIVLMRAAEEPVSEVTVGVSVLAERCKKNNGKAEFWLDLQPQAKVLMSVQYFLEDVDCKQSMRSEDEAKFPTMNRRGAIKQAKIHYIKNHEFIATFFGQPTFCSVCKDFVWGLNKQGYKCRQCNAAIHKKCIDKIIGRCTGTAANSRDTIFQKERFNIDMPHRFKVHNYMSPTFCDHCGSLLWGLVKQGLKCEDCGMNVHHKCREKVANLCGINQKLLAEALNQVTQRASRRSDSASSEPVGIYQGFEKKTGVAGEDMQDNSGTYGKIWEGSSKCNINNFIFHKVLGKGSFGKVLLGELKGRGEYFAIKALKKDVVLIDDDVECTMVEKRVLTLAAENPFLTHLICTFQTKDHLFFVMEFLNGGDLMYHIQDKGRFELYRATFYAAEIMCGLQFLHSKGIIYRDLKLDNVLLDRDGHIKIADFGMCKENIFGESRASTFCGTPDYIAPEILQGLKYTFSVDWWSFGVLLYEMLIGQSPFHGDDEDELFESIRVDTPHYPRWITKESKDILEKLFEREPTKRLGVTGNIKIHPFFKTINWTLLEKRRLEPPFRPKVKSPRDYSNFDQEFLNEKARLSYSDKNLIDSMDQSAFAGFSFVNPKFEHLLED
Chain of Mitogen-activated protein kinase 3 (Homo sapiens) (P27361 whole entry): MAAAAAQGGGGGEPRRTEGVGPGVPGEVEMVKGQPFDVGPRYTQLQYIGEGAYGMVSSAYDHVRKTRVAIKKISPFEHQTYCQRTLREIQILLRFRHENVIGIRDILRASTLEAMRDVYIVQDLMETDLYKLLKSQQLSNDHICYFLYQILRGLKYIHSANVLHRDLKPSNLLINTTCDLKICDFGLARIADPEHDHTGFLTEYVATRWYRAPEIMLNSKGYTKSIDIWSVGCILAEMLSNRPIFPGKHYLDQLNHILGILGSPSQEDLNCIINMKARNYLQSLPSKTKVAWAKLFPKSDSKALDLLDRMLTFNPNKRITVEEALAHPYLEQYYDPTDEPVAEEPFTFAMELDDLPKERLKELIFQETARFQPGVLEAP
Chain of Ribosomal protein S6 kinase alpha-3 (Homo sapiens) (P51812 whole entry): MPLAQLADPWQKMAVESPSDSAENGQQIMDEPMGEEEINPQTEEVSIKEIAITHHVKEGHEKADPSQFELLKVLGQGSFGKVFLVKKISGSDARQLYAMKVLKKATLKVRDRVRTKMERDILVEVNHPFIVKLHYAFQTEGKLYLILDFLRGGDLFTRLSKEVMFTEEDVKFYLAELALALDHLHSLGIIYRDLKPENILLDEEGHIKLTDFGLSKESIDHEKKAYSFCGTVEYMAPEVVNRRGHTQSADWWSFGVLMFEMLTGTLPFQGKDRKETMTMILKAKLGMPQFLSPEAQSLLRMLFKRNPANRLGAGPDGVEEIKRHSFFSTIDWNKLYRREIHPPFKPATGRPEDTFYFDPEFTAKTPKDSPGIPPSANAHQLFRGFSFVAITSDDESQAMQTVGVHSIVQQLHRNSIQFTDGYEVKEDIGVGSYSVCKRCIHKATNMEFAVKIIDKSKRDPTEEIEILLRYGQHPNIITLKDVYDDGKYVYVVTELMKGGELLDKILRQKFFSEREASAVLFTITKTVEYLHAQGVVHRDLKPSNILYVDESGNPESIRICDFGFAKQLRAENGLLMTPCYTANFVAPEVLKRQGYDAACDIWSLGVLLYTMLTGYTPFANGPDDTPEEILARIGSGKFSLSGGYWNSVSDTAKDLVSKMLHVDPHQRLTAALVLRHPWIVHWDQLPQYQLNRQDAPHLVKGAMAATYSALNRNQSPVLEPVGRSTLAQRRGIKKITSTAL

With `CC(=O)c1cccc(NC(=O)c2sc3nc4cc5c(cc4cc3c2N)OCCO5)c1`, the residual activity in [1] turned out to be 27%; in data set [11], 55%; in data set [12], 46%; in [13], 13.3%. In data set [2], the Activity result is “Non-toxic”. In addition, the inhibition (usually the relative decrease from the control value, in per cent) in [3] was 80%; in data set [5], “Dose-dependent effect”; in data set [6], 80%; in [17], “Dose-dependent effect”. The IC50 – broadly, the concentration needed to halve the response being measured – in [4] was determined as 5.9 µM; in data set [16] it was 11.2 µM. Also, the inhibition result in [7], in data set [8], in data set [9], in data set [10] and in data set [19] was “Active” throughout. Moreover, in data set [14], the residual binding, % of control amounted to 23.6%. The inhibition entry in [15] and in data set [18] was “inactive” throughout.
